Rows were chosen to be rich in hits. Some 3.5% of all compounds tested hit in one or more screens of this group.
PglD inh: C. jejuni PglD acetyltransferase inhibitors, primary screen, biochemical, DTNB colorimetric, single point; inhibition, % at 12.5 µM; AID 602405, 2012; 360,000 tested, 0.098% active; UDP-N-acetylbacillosamine N-acetyltransferase PglD (Campylobacter jejuni); purified PglD enzyme, DTNB colorimetric CoA detection; in the data active = inhibition above about 16%, passing the limit was not always enough; inconclusive = no clear call, values can overlap the other calls
PGC1a acetyl inh: inhibitors of PGC1a acetylation signal, primary screen, cell-based, U2OS, AlphaScreen, inhibitor mode; AlphaScreen anti-acetyl-lysine; with virally co-expressed GCN5 acetyltransferase; inhibition, % at 15.6 µM; 350,000 tested, 0.17% active; AID 651687, 2012;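 active = every replicate shows inhibition of at least 40%; inconclusive = mean inhibition at least 40% but some replicate below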;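 note: 0% = neutral control wells and 100% = positive control wells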
DENV2 CPE: inhibitors of DENV2 cytopathic effect, primary screen, cell-based, plate reader, single concentration | DENV2-infected cells, cytopathic effect rescue | CPE inhibition, % at 9.99 µM | 350,000 tested, 1.7% active | AID 651640, 2012; in the data active = CPE inhibition above about 20%, passing the limit was not always enough; inconclusive = no clear call, values can overlap the other calls; tested in BHK-21 cells;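 note: 0% = median of neutral control wells and 100% = median of positive control wells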
Ecoli rRNA inh: reduced GFP signal of wild-type E. coli, primary screen, bacterial rRNA inhibitor project, GFP/RFP fluorescence, OD600, single point; E. coli WT GFP vs humanized-ribosome RFP mutants, 24 h; stronger effect = lower value; DMSO median 0, no signal -100; GFP signal change (wild-type ribosome), % (no concentration beside the values); 350,000 tested, 1.6% active; AID 720706, 2013;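 active = significant combined selectivity score with lowered wild-type GFP, culture density cut under 30%, mutant RFP and density less affected; inactive = any of these conditions unmet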
Env fusion inh: inhibitors of HIV-1 Env-driven cell-cell fusion, primary screen, HeLa-JRFL effector, CEM21 target cells, luciferase. inhibition, % at 12.3 µM. 360,000 tested, 1.1% active. AID 651610, 2012;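 active = mean replicate inhibition score of at least 50 and every replicate individually at or above 50; inconclusive = only one of the two criteria met; inactive = mean below 50 and not all replicates reaching 50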;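 note: 0% = plate neutral controls and 100% = maraviroc near 300 nM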
FN deposition inh: inhibitors of fibronectin matrix deposition, primary screen, AH1F cells, Alexa488-fibronectin fluorescence, plate reader. inhibition, % at 12.6 µM. AH1F fibroblasts, overnight. 350,000 tested, 0.086% active;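 active = mean inhibition across replicates of 30% or more, regardless of how many single replicates reach that level; inconclusive = mean under 30% yet at least half of replicates reach 30%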;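 note: positive control wells lacked labelled fibronectin entirely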
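Schedule: 1 h cell adhesion before compound, then overnight fibronectin incubation; test system: AH1F fibroblast monolayer depositing Alexa488-labelled fibronectin into matrix; quantity: 10000 AH1F cells per well; probe or stimulus: fluorescent fibronectin at 24 nM final; signal: fluorescence, ex 485 nm, em 525 nm; evaluation: percent inhibition as loss of matrix-bound fibronectin fluorescence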
* hit, by the source's call; ? = inconclusive; nt = no result given; ! = not active in a repeat; [ ] = remark or other dose.

SMILES | PglD inh | PGC1a acetyl inh | DENV2 CPE | Ecoli rRNA inh | Env fusion inh | FN deposition inh
O=S(=O)(c1cccc(F)c1)N1CCC(CO)(Cc2cccc(F)c2)CC1 | nt | nt | 0 | -30 | 8 | -7
O=C(NNc1ccc([N+](=O)[O-])cc1)C12CC3CC(CC(C3)C1)C2 | -3 | -12 | nt | nt | 69* | -1
C[C@@H]1CN([C@@H](C)CO)C(=O)c2cc(NC(=O)C3CCCCC3)ccc2O[C@@H](C)CCCCO[C@@H]1CN(C)C(=O)Nc1ccc(C(F)(F)F)cc1 | -2 | 3 | 0 | 0 | 10[16.7 µM] | nt
COc1ccc(S(=O)(=O)N(C)C[C@@H]2Oc3ccc(N(C)C)cc3C(=O)N([C@H](C)CO)C[C@@H]2C)cc1 | -1 | -14 | -11 | -4 | 59*[16.7 µM] | nt
OCC1OC(n2cnc3c(NCc4ccco4)ncnc32)C(O)C1O (stereo not drawn) | nt | nt | 0 | 5 | 70* | 5
CO[C@H]1CN(C)C(=O)c2ccc(NS(=O)(=O)CC(F)(F)F)cc2OC[C@H](C)NC[C@@H]1C | nt | 4 | 10 | 0 | nt | -10
Cc1noc(C)c1NC(=O)N(C)C[C@H]1Oc2ccc(NC(=O)c3ccncc3)cc2C(=O)N([C@@H](C)CO)C[C@@H]1C | 6 | 8 | 10 | 0 | nt | nt
C[C@H]1CN([C@@H](C)CO)S(=O)(=O)c2ccc(C#Cc3ccccc3)cc2O[C@@H]1CN(C)C(=O)c1ccccn1 | nt | 9 | 8 | -32 | nt | 4
C[C@@H]1CN([C@H](C)CO)C(=O)c2ccccc2-c2ccccc2CO[C@H]1CN(C)C(=O)[C@@H]1CCCN1C | 0 | 1 | 3 | 1 | -7[16.7 µM] | 0
O=C(Nc1ccc2c(c1)[C@@H]1C[C@@H](CC(=O)N3CCOCC3)O[C@@H](CO)[C@@H]1O2)C1CCOCC1 | 0 | 1 | 7 | 3 | -5[16.7 µM] | -9
C[C@@H]1CCCCO[C@@H](CN(C)Cc2ccccc2)[C@H](C)CN([C@H](C)CO)C(=O)c2cc(NC(=O)Nc3ccccc3)ccc2O1 | 3 | -15 | -11 | 2 | -13[16.7 µM] | -1
CN1CCN(C(=O)c2cccc(-c3cnc4cnc(-c5ccccc5Oc5ccccc5)cn34)c2)CC1 | -5 | nt | 2 | -23 | 0 | 40*
Cc1noc(C)c1S(=O)(=O)Nc1ccc2c(c1)C(=O)N([C@@H](C)CO)C[C@@H](C)[C@@H](CN(C)S(=O)(=O)c1c(C)noc1C)OCCCC[C@@H](C)O2 | 3 | -6 | 4 | 0 | -17[16.7 µM] | 0
COc1ccccc1NCC(=O)Nc1cc(S(=O)(=O)N2CCOCC2)ccc1N1CCOCC1 | nt | -1 | -3 | 16 | 12 | 0
COc1cccc(S(=O)(=O)Nc2ccc3c(c2)C(=O)N(C)C[C@H](OC)[C@H](C)CN(Cc2ccccc2F)[C@@H](C)CO3)c1 | 2 | 3 | -7 | -18*! | 0 | -5
O=C(Nc1cccc(Cl)c1)c1ccccc1 | 1 | -1 | 28* | 6 | -32 | 3
O=C(C1CCCC1)N1CCCCN2[C@H](CO)[C@@H](c3ccc(C#CC4(O)CCCC4)cc3)[C@H]2C1 | -1 | 8 | 4 | nt | nt | nt
O=C(NNC(=O)C(c1ccccc1)c1ccccc1)c1ccccn1 | nt | nt | 1 | -29 | 74* | 21
COc1ccc(S(=O)(=O)N(C)C[C@H]2OCCCC[C@@H](C)Oc3ccc(NS(C)(=O)=O)cc3C(=O)N([C@@H](C)CO)C[C@@H]2C)cc1 | -1 | -25 | 22* | -2 | -3[16.7 µM] | nt
CC(C)NC(=O)Nc1ccc2c(c1)C(=O)N([C@H](C)CO)C[C@H](C)[C@H](CN(C)Cc1ccccc1)OCCCC[C@H](C)O2 | 0 | -14 | -11 | 1 | -22[16.7 µM] | 1
C[C@H](CO)N1C[C@H](C)[C@H](CN(C)Cc2ccc(Cl)c(Cl)c2)Oc2ccc(NC(=O)Nc3ccc4c(c3)OCO4)cc2CC1=O | -1 | -5 | 1 | 0 | 17[16.7 µM] | nt
C[C@H]1CN([C@@H](C)CO)C(=O)c2cc(NC(=O)C3CCCCC3)ccc2O[C@@H]1CN(C)C(=O)Nc1ccccc1 | 11 | 1 | -9 | 2 | nt | nt
Cc1ccc(S(=O)(=O)N(C)C[C@H]2OCCCC[C@@H](C)Oc3ccc(NS(=O)(=O)c4c(C)noc4C)cc3C(=O)N([C@H](C)CO)C[C@H]2C)cc1 | -1 | -19 | 21* | -1 | 38[16.7 µM] | 6
COc1ccc(-c2ccc(C3[C@H]4CNC[C@@H]3N4C(=O)Nc3ccccc3F)cc2)cc1 (stereo partly drawn) | nt | 7 | 26*! | -7 | nt | -4
CCN1C(=O)[C@@H]2[C@@H]3CN(S(=O)(=O)c4ccc(C)cc4)[C@@H](c4ccccc4F)[C@@H]3C(=O)C[C@@H]2C1=O | -5 | 3 | 21* | 8 | -2 | 8
SMILES | PglD inh | PGC1a acetyl inh | DENV2 CPE | Ecoli rRNA inh | Env fusion inh | FN deposition inh
Cc1cccc(C)c1NC(=O)CN1CCN(C(=O)CN2C(=O)NC3(CCCCC3C)C2=O)CC1 (stereo not drawn) | 0 | 7 | 25* | -2 | nt | 7
N#C/C(=C\c1c[nH]c2ccccc12)C(=O)NC1CC1 | -6 | -17 | 2 | -10 | -97 | -11
CCCC(=O)Nc1ccc2c(c1)C(=O)N(C)[C@@H]1CC[C@@H](CC(=O)NCCOC)O[C@H]1CO2 | -6 | 5 | -1 | -2 | -34[16.7 µM] | -8
CCCC(=O)Nc1ccc2c(c1)C(=O)N(C)C[C@H](OC)[C@@H](C)CN(C)[C@H](C)CO2 | 0 | -2 | 2 | 3 | 8[16.7 µM] | nt
CCCCC[C@H]1CN(CCc2ccccc2)C(=O)[C@@H]1CC(=O)NCc1ccc(OC)cc1 | -4 | -3 | 24* | -44 | 26 | -2
Cc1noc(C)c1NC(=O)N(C)C[C@H]1Oc2ncc(C#CCN(C)C)cc2C(=O)N([C@H](C)CO)C[C@@H]1C | 1 | 4 | 9 | 6 | 2[16.7 µM] | nt
COc1ccc(NC(=O)Nc2ccc3c(c2)C(=O)N([C@H](C)CO)C[C@@H](C)[C@H](CN(C)Cc2ccc(C(F)(F)F)cc2)OCCCC[C@@H](C)O3)cc1 | 6 | 4 | -24 | 2 | 68*[16.7 µM] | -9
C[C@H](CO)N1C[C@H](C)[C@H](CN(C)Cc2ccccc2)Oc2ccc(NS(=O)(=O)c3ccc(Cl)cc3)cc2CC1=O | -1 | nt | 28* | -9 | -14[16.7 µM] | nt
O=C(O)CSc1nc2sc3c(c2c(=O)n1Cc1ccccc1)CCCCC3 | -3 | -3 | 0 | 3 | -2 | -6
O=C(c1ccccc1)N1CC[C@@H]2[C@H](CO)Nc3ccc(C#Cc4ccccc4F)cc3[C@@H]21 | -2 | -1 | 7 | -3 | nt | 2
c1ccc(-c2cn(C[C@H]3CC[C@@H]([C@@H]4CC[C@H](Cn5cc(-c6ccccc6)nn5)O4)O3)nn2)cc1 | 4 | -12 | 34* | 1 | -4 | -2
COc1ccccc1Oc1cn[nH]c1-c1ccc(O)cc1O | nt | nt | ? | -21* | 11 | 6
CC(C)NC(=O)N1Cc2cc(C(=O)NC3CCC3)nc(-c3cccc(-c4cccnc4)c3)c2[C@H]1CCO | nt | -11 | -15 | -5 | nt | -4
COc1ccc(CN(C)C[C@@H]2OCCCC[C@H](C)Oc3ccc(NC(=O)Nc4ccc(OC)cc4)cc3C(=O)N([C@@H](C)CO)C[C@@H]2C)cc1 | -1 | -19 | 19 | 0 | 64*[16.7 µM] | -3
COc1cc2c(cc1NC(=O)COC(=O)/C=C/c1ccc([N+](=O)[O-])cc1)oc1ccccc12 | 5 | 5 | -2 | 18 | -7 | -2
